Test results reported in publication PMC2568025 (The Journal of Cell Biology, 2008).
“Also recorded” adds a separate entry of the source. Where a name gives a salt, the structure may show the parent alone. Bridge positions count the residues as written; N and C are the ends. Ends that are not written are not given here.

What was measured:
[1] = system: HEK-PR1 cells; assay: Potentiation of CCh-evoked Ca^2+ signals in cell populations; assay type: cell-based, human; settings: for increase in the sensitivity to CCh: PTH 100 nM 1 min, 8-Br-cAMP 10 mM 20 min; for Δ [Ca^2+]i Maximal increase: potentiation of CCh-evoked Ca^2+ signal, 30-s stimulation; for effect of stimulus alone on [Ca^2+]i / Ca^2+ release (absence of CCh): somatostatin 1 μM; for potentiation of CCh-evoked Ca^2+ signals: qualitative; for effect on CCh-evoked Ca^2+ signals: 30 mM
[2] = system: HEK-PR1 cells; assay: cAMP production measured by RIA; assay type: cell-based, human; settings: for Δ cAMP Maximal response: identical conditions to Ca^2+ assay (with CCh); for EC50: read-out: Δ cAMP EC50
[3] = system: HEK-PR1 cells; assay: Single cell imaging of [Ca^2+]i; assay type: cell-based, human; settings: single cell analyses
[4] = system: HEK-PR1 cells; assay: Protein phosphorylation by Western blot with AbP; assay type: cell-based, human; settings: H89 10 μM for 20 min
Procedure, shortened: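 Cells treated with 8-Br-cAMP (10 mM, 20 min), FK (100 μM, 30 s) or PTH (100 nM, 30 s), alone or after H89 (10 μM, 20 min) or st-ht31 (100 μM, 30 min). Lysed at 4°C in Triton X-100 buffer, pH 7.4, with NaF, pyrophosphate and vanadate. Blots probed with anti-phospho Ser/Thr antibody. For IP3R, the immunoprecipitated receptor signal was normalised to IP3R3 and expressed relative to unstimulated cells (n = 3–4).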

[5] = system: IP3R; assay: IP3-evoked Ca^2+ release from permeabilized cells
[6] = system: HEK-PR1 cells; settings: <100 μM; ref Short and Taylor, 2000; Tovey et al., 2003; cited from earlier work
[7] = system: PKA; settings: ref He et al., 2003; cited from earlier work
[8] = Homo sapiens, read-out: Δ [Ca^2+]i EC50

CC(C)Cn1c(=O)n(C)c(=O)c2[nH]cnc21 [IBMX, 3-isobutyl-1-methylxanthine]
effect of PDE inhibition on potentiated Ca^2+ signals ([1]; IBMX 1 mM for 20 min): slight inhibition

human PTH(1–34)
increase in the sensitivity to CCh ([1]; intact cells): three- to fourfold | Δ [Ca^2+]i Maximal increase [1]: 101 ± 14 nM | EC50 ([1]; read-out: EC50 for PTH-mediated Ca^2+ signaling, after loss of AC6 (siRNA)): 54 ± 5 nM | EC50 ([1]; read-out: EC50 for PTH-mediated Ca^2+ signaling, before loss of AC6): 63 ± 3 nM | effect of stimulus alone on [Ca^2+]i / Ca^2+ release (absence of CCh) [1]: does not alone cause Ca^2+ release; also recorded: no significant effect | Δ cAMP Maximal response ([2]; 30-s stimulation): 6,662 ± 1232 fmol/sample | EC50 ([2]; 30-s stimulation, with CCh): 29 ± 7 nM | cells that responded to CCh in which the Ca^2+ signal was potentiated [3]: 99 ± 1%

CC(C)NCC(O)c1ccc(O)c(O)c1 (racemic) [Isoproterenol, (±)-isoproterenol hydrochloride]
EC50 [1, 8]: 90 ± 24 nM | Δ [Ca^2+]i Maximal increase [1]: 30 ± 6 nM | potentiation of CCh-evoked Ca^2+ signals [1]: potentiated CCh-evoked Ca^2+ signals | effect of stimulus alone on [Ca^2+]i / Ca^2+ release (absence of CCh) [1]: no significant effect | Δ cAMP Maximal response ([2]; 30-s stimulation): 91 ± 15 fmol/sample | EC50 ([2]; Homo sapiens): 113 ± 43 nM | cells that responded to CCh in which the Ca^2+ signal was potentiated [3]: 80 ± 4%

C=C[C@@]1(C)CC(=O)[C@]2(O)[C@@]3(C)[C@@H](O)CCC(C)(C)[C@@H]3[C@H](O)[C@H](OC(C)=O)[C@@]2(C)O1 [FK, forskolin]
EC50 [1, 8]: 8700 ± 2000 nM | Δ [Ca^2+]i Maximal increase [1]: 55 ± 5 nM | potentiation of CCh-evoked Ca^2+ signals [1]: So too did | effect of stimulus alone on [Ca^2+]i / Ca^2+ release (absence of CCh) [1]: no significant effect | Δ cAMP Maximal response ([2]; 30-s stimulation): 236 ± 29 fmol/sample | EC50 ([2]; Homo sapiens): 3300 ± 400 nM | cells that responded to CCh in which the Ca^2+ signal was potentiated [3]: 95 ± 3%

somatostatin (AGCKNFFWKTFTSC; disulfide 3-14 (inferred); ends not checked; UniProt P61278 103-116, looked up)
effect of stimulus alone on [Ca^2+]i / Ca^2+ release (absence of CCh) [1]: nor does

CO[C@H]1C2OP(=O)(O)OC[C@H]2O[C@H]1n1c(Br)nc2c(N)ncnc21 (stereo partly shown) [8-Br-2′-O-methyladenosine-3′,5′-cAMP]
effect on CCh-evoked Ca^2+ signals ([1]; intact cells): no effect

Cl.Cl.O=S(=O)(NCCNC/C=C/c1ccc(Br)cc1)c1cccc2cnccc12 [H89, H89 dihydrochloride]
effect of inhibition of PKA on responses of intact cells to 8-Br-cAMP ([1]; 10 μM H89, unpublished data): unaffected | effect of H89 on sensitivity to isoproterenol ([1]; by competing for occupancy of β-adrenoceptors (Fig. S2 E)): decreased the sensitivity to isoproterenol | effect on phosphorylation of proteins stimulated by PTH, FK and 8-Br-cAMP [4]: prevented

Nc1nc2c(nc(Br)n2[C@@H]2O[C@@H]3COP(=O)(O)O[C@H]3[C@H]2O)c(=O)[nH]1 [8-Br-cGMP]
effect on CCh-evoked Ca^2+ signals ([1]; intact cells): ineffective

C=C[C@@]1(C)CC(=O)[C@@H]2[C@@]3(C)CCCC(C)(C)[C@@H]3[C@H](O)[C@H](OC(C)=O)[C@@]2(C)O1 [1,9-dideoxyforskolin]
effect on [Ca^2+]i either alone or with CCh ([1]; 100 μM, unpublished data): no effect

CCCCC[C@H](O)/C=C/[C@H]1[C@H](O)CC(=O)[C@@H]1CCCCCCC(=O)O [PGE1, Prostaglandin E1]
potentiation of CCh-evoked Ca^2+ signals [1]: potentiated CCh-evoked Ca^2+ signals

Nc1ncnc2c1ncn2[C@@H]1O[C@@H]2COP(=O)(O)O[C@H]2[C@H]1O [cAMP, cyclic adenosine monophosphate]
increase in sensitivity of IP3-evoked Ca^2+ release ([5]; permeabilized HEK cells, high concentrations of cAMP): ~4.5 fold | affinity of IP3R site for cAMP relative to that of PKA or CNGC ([5]; ref Wong and Scott, 2004 for PKA or CNGC): ~20,000 times lower

C[N+](C)(C)CCOC(N)=O [CCh, Carbachol]
cells that responded to CCh [3]: 98 ± 1%

Nc1ncnc2c1nc(Br)n2[C@@H]1O[C@@H]2COP(=O)(O)O[C@H]2[C@H]1O [8-Br-cAMP]
EC50 ([5]; read-out: EC50 for potentiation of IP3-evoked Ca^2+ release, permeabilized cells): 324000 ± 45000 nM | effect on CCh-evoked Ca^2+ signals ([1]; intact cells): similarly potentiated | increase in the sensitivity to CCh ([1]; intact cells): three- to fourfold | EC50 ([1]; read-out: EC50 for potentiation of CCh-evoked Ca^2+ signals, intact cells, 1 mM CCh, 20-min preincubation): 870000 ± 370000 nM | potentiation of Ca^2+ signals at low concentrations [6]: did not significantly potentiate | concentrations that activate PKA [7]: < 100 µM
